Key:
[1] = Storage modulus / gel forming of peptide gel with PBS; assay type: physicochemical
[2] = Solubility in pure water at room temperature; assay type: physicochemical; conditions: for solubility: water; for Soluble or not at R.T.: room temperature
[3] = test system: gastric or colon submucosal layer; assay: Mucosal elevation by submucosal injection; assay type: in vivo; conditions: 0.5 ml of 1% w/v PRVDP9 or 10 mg ml^-1 sodium hyaluronate, rabbit, 30 min
TEM of peptide hydrogel = assay type: physicochemical; conditions: 6 mg ml^-1 peptide, hydrogel with PBS, 1% phosphotungstic acid stain
In short: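 Peptide was dissolved in pure water at 6 mg ml−1, then 10× PBS was added to give at most 1× PBS. The resulting hydrogel was dropped onto a copper grid and the excess blotted with filter paper. It was negatively stained with 1% phosphotungstic acid for 15 s, air-dried and imaged by transmission electron microscopy.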

Molecule	solubility [2]	Gel forming ([1]; 1% w/v peptide)	Gel forming ([1]; 2% w/v peptide)	Soluble or not at R.T. ([2]; 1% w/v)	Soluble or not at R.T. ([2]; 2% w/v)	further results
CC(=O)N[C@@H](CCCNC(=N)N)C(=O)N[C@@H](C)C(=O)N[C@@H](CC(=O)O)C(=O)N[C@@H](C)C(=O)N[C@@H](CCCNC(=N)N)C(=O)N[C@@H](C)C(=O)N[C@@H](CC(=O)O)C(=O)N[C@@H](C)C(=O)N[C@@H](CCCNC(=N)N)C(=O)N[C@@H](C)C(=O)N[C@@H](CC(=O)O)C(=O)N[C@@H](C)C(=O)N[C@@H](CCCNC(=N)N)C(=O)N[C@@H](C)C(=O)N[C@@H](CC(=O)O)C(=O)N[C@@H](C)C(N)=O [RADA16, AC-RADARADARADARADA-NH2, reference compound]	< 30 mg/mL	–	–	–	–	Concentration of peptide solution at which it self-assembled into a gel ([1]; peptide solution, without triggering): 3 % w/v
Ac-PRVDVRVDP-NH2 [PRVDP9, AC-PRVDVRVDP-NH2]	≥ 40 mg/mL	Yes	Yes	Yes	Yes	HE staining of colonic mucosa after submucosal injection [3]: showed a bulge, and the cavity was evenly filled with red-stained self-assembling peptides; Gel forming when mixed with PBS (vial turned upside down) ([1]; 1%, 2%, 3% w/v in pure water, 10× PBS added to not exceed 1×, stand 10 seconds): good gel-forming ability; Storage modulus of peptide gel (in words) ([1]; 3% w/v peptide, gel with PBS, recorded at 1 Hz): almost equivalent to that of 2.5% w/v RADA; Solubility (comparison, in words) [2]: superior solubility as compared with PRVD9; Nanostructure by TEM (TEM of peptide hydrogel): formed a dense nanofiber scaffold
Ac-RVDVRVDV-NH2 [RVDV8, AC-RVDVRVDV-NH2]	< 30 mg/mL	–	–	–	–	–
Ac-PKVEVKVEP-NH2 [PKVEP9, AC-PKVEVKVEP-amide]	≥ 40 mg/mL	Yes	Yes	Yes	Yes	–
Ac-PRVEVRVEP-NH2 [PRVEP9, Ac-PRVEVRVEP-amide]	–	–	–	No	–	Soluble or not at R.T. ([2]; 0.5% w/v): No
Ac-VRVDVRVDV-NH2 [VRVDV9, AC-VRVDVRVDV-NH2]	< 30 mg/mL	–	–	–	–	–
Ac-PKIEIKIEP-NH2 [PKIEP9, AC-PKIEIKIEP-amide]	–	No	–	Yes	–	Gel forming ([1]; 0.5% w/v peptide): No; Soluble or not at R.T. ([2]; 0.5% w/v): Yes
Ac-PKLDLKLDP-NH2 [PKLDP9, AC-PKLDLKLDP-amide]	–	No	No	Yes	Yes	–
Ac-PRIDIRIDP-NH2 [PRIDP9, AC-PRIDIRIDP-amide]	–	No	No	Yes	Yes	–
